# From ChEMBL document CHEMBL4177542, “A New Combination of a Pleuromutilin Derivative and Doxycycline for Treatment of Multidrug-Resistant Acinetobacter baumannii” (J Med Chem, 2017)
# Tests used:
# [1] = system: Pseudomonas aeruginosa; assay: Synergistic antibacterial activity against Pseudomonas aeruginosa ATCC 27853 at 35:1 compound to doxycycline ratio after 48 hrs by resazurin dye based microdilution broth checkerboard method; assay type: functional; conditions: ATCC 27853, 48 h
# How it was run: (§1)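 Microdilution broth checkerboard of the compound combined with doxycycline, using the resazurin broth method (48 h, 37 °C, blue = no growth). ΣFIC = C_A/MIC_A + C_B/MIC_B, taken at the growth–no growth interface wells; ΣFIC below 0.5 is scored as synergy. MBC for the fixed-ratio combinations read as the 4 h resazurin endpoint.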
# [2] = system: Escherichia coli; assay: Synergistic bactericidal activity against Escherichia coli ATCC 10798 at 60:1 compound to doxycycline ratio after 48 hrs by resazurin dye based microdilution broth checkerboard method; assay type: functional; conditions: ATCC 10798, 48 h, read-out: MBC99.9
# How it was run: (§2)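 Checkerboard broth microdilution of drug pairs in tryptic soy broth on mid-log cultures (OD 0.5), 48 h at 37 °C. Growth read by resazurin (pink growth, blue no growth). MBC is blue retained over 4 h, CFU plating where needed. ΣFIC = C_A/MIC_A + C_B/MIC_B, taken at the growth/no-growth interface wells; ΣFIC <0.5 counts as synergy.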
# [3] = system: Acinetobacter baumannii; assay: Synergistic antibacterial activity against multidrug-resistant Acinetobacter baumannii ATCC […] at 2:1 compound to doxycycline ratio after 48 hrs by resazurin dye based microdilution broth checkerboard method; assay type: functional; conditions: ATCC BAA 18002, 48 h; how it was run: as §1
# [4] = system: Acinetobacter baumannii; assay: Growth inhibition of Acinetobacter baumannii ATCC 19606 after 48 hrs by resazurin dye based microdilution method; assay type: functional; conditions: ATCC 19606 = CIP 70.34 = JCM 6841, 48 h
# How it was run: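 A. baumannii ATCC 19606 grown in tryptic soy broth, 37 °C with shaking, to mid-log (OD 0.5). Cultures treated with serial dilutions of inhibitor (DMSO stock 1 mg/100 μL), 48 h at 37 °C. Resazurin then added, 1 h at 37 °C with shaking. MIC is the lowest concentration staying blue; MBC is blue retained over 4 h, with CFU plating if needed (99.9% kill).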
# [5] = system: Acinetobacter baumannii; assay: Synergistic antibacterial activity against Acinetobacter baumannii ATCC 19606 at 2:1 compound to doxycycline ratio after 48 hrs by resazurin dye based microdilution broth checkerboard method; assay type: functional; conditions: ATCC 19606 = CIP 70.34 = JCM 6841, 48 h; how it was run: as §2
# [6] = system: Escherichia coli; assay: Synergistic bactericidal activity against Escherichia coli ATCC 10798 at 35:1 compound to doxycycline ratio after 48 hrs by resazurin dye based microdilution broth checkerboard method; assay type: functional; conditions: ATCC 10798, 48 h, read-out: MBC99.9; how it was run: as §2
# [7] = system: Mycobacterium tuberculosis; assay: Bactericidal activity against Mycobacterium tuberculosis H37Rv after 48 hrs by resazurin dye based microdilution method; assay type: functional; conditions: read-out: MBC99.9
# [8] = system: Klebsiella pneumoniae; assay: Synergistic bactericidal activity against Klebsiella pneumoniae ATCC 8047 at 2:1 compound to doxycycline ratio after 48 hrs by resazurin dye based microdilution broth checkerboard method; assay type: functional; conditions: ATCC 8047, 48 h, read-out: MBC99.9; how it was run: as §2
# [9] = system: Escherichia coli; assay: Synergistic antibacterial activity against Escherichia coli ATCC 10798 at 2:1 compound to doxycycline ratio after 48 hrs by resazurin dye based microdilution broth checkerboard method; assay type: functional; conditions: ATCC 10798, 48 h; how it was run: as §2
# [10] = system: Klebsiella pneumoniae; assay: Growth inhibition of Klebsiella pneumoniae ATCC 8047 after 48 hrs by resazurin dye based microdilution method; assay type: functional; conditions: ATCC 8047, 48 h
# How it was run: (§3)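 Broth microdilution in tryptic soy broth. Mid-log cultures (OD600 0.5) treated with serial dilutions from a DMSO stock (1 mg per 100 μL) for 48 h at 37 °C. Resazurin (stock 0.02%) then added for 1 h at 37 °C. MIC is the lowest concentration staying blue; MBC is blue retained over 4 h (99.9% kill), with CFU plating when needed.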
# [11] = system: Klebsiella pneumoniae; assay: Synergistic antibacterial activity against Klebsiella pneumoniae ATCC 8047 at 35:1 compound to doxycycline ratio after 48 hrs by resazurin dye based microdilution broth checkerboard method; assay type: functional; conditions: ATCC 8047, 48 h; how it was run: as §2
# [12] = system: Acinetobacter baumannii; assay: Synergistic bactericidal activity against multidrug-resistant Acinetobacter baumannii ATCC […] at 60:1 compound to doxycycline ratio […] by resazurin dye based microdilution broth checkerboard method; assay type: functional; conditions: read-out: MBC99.9
# [13] = system: Acinetobacter baumannii; assay: Synergistic antibacterial activity against Acinetobacter baumannii ATCC 19606 infected in C57BL/6 mouse assessed as survival rate at compound to doxycycline ratio of 35:1 at 20 mg/kg, ip administered as single dose measured for 5 days (reference value: <20%); assay type: functional; conditions: ATCC 19606 = CIP 70.34 = JCM 6841, ip, 120 h
# How it was run: (§4)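 C57BL/6 mice (n = 5 per group; 4 untreated controls) infected intraperitoneally with A. baumannii ATCC19606 grown at 37 °C and collected by centrifugation, at a dose giving 75% death. Single intraperitoneal dose (2 to 60 mg/kg) given 1 h after infection. Mice monitored for 5 days, with death as the end point; survival rate recorded.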
# [14] = system: Acinetobacter baumannii; assay: Synergistic antibacterial activity against multidrug-resistant Acinetobacter baumannii ATCC […] at 35:1 compound to doxycycline ratio after 48 hrs by resazurin dye based microdilution broth checkerboard method; assay type: functional; conditions: ATCC BAA 18002, 48 h; how it was run: as §1
# [15] = system: Klebsiella pneumoniae; assay: Synergistic antibacterial activity against Klebsiella pneumoniae ATCC 8047 at 2:1 compound to doxycycline ratio after 48 hrs by resazurin dye based microdilution broth checkerboard method; assay type: functional; conditions: ATCC 8047, 48 h; how it was run: as §1
# [16] = system: Acinetobacter baumannii; assay: Synergistic antibacterial activity against Acinetobacter baumannii ATCC 19606 infected in C57BL/6 mouse assessed as survival rate at compound to doxycycline ratio of 35:1 at 60 mg/kg, ip administered as single dose measured for 5 days (reference value: <20%); assay type: functional; conditions: ATCC 19606 = CIP 70.34 = JCM 6841, ip, 120 h; how it was run: as §4
# [17] = system: Acinetobacter baumannii; assay: Potentiation of doxycycline-induced antimicrobial activity against Acinetobacter baumannii ATCC 19606 at 0.40 ug/ml in presence of 0.025 ug/ml doxycycline by microdilution broth checkerboard method; assay type: functional, ATCC 19606 = CIP 70.34 = JCM 6841
# How it was run: (§5)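 A. baumannii ATCC 19606 in a broth microdilution checkerboard with doxycycline, 96 concentration combinations. ΣFIC = C_A/MIC_A + C_B/MIC_B, taken for wells at the growth/no-growth interface; ΣFIC <0.5 counts as synergy.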
# [18] = system: Acinetobacter baumannii; assay: Synergistic antibacterial activity against Acinetobacter baumannii ATCC 19606 infected in C57BL/6 mouse assessed as increase in survival rate at compound to doxycycline ratio of 35:1 administered ip as single dose measured for 5 days; assay type: functional; conditions: ATCC 19606 = CIP 70.34 = JCM 6841, ip, 120 h; how it was run: as §4
# [19] = system: Acinetobacter baumannii; assay: Growth inhibition of multidrug-resistant Acinetobacter baumannii ATCC BAA 18002 after 48 hrs by resazurin dye based broth microdilution method; assay type: functional; conditions: ATCC BAA 18002, 48 h; how it was run: as §3
# [20] = system: Escherichia coli; assay: Synergistic antibacterial activity against Escherichia coli ATCC 10798 at 35:1 compound to doxycycline ratio after 48 hrs by resazurin dye based microdilution broth checkerboard method; assay type: functional; conditions: ATCC 10798, 48 h; how it was run: as §2
# [21] = system: Klebsiella pneumoniae; assay: Synergistic bactericidal activity against Klebsiella pneumoniae ATCC 8047 at 60:1 compound to doxycycline ratio after 48 hrs by resazurin dye based microdilution broth checkerboard method; assay type: functional; conditions: ATCC 8047, 48 h, read-out: MBC99.9; how it was run: as §2
# [22] = system: Escherichia coli; assay: Synergistic bactericidal activity against Escherichia coli ATCC 10798 at 2:1 compound to doxycycline ratio after 48 hrs by resazurin dye based microdilution broth checkerboard method; assay type: functional; conditions: ATCC 10798, 48 h, read-out: MBC99.9; how it was run: as §2
# [23] = system: Acinetobacter baumannii; assay: Potentiation of doxycycline-induced antimicrobial activity against Acinetobacter baumannii ATCC 19606 at 0.40 ug/ml in presence of 0.05 ug/ml doxycycline by microdilution broth checkerboard method; assay type: functional, ATCC 19606 = CIP 70.34 = JCM 6841; how it was run: as §5
structure (smiles),measurement,setting,value
C=C[C@]1(C)C[C@@H](OC(=O)CSC(C)(C)CNC(=O)[C@H](N)C(C)C)[C@]2(C)[C@H](C)CC[C@]3(CC[C@@H](O)[C@H]32)[C@@H](C)[C@@H]1O,MIC,[1],12.5 µg/mL
same,MBC,[2],1.56 µg/mL
same,MIC,[3],1.56 µg/mL
same,MIC,[4],1.75 µg/mL
same,MIC,[5],0.5 µg/mL
same,MBC,[6],1.56 µg/mL
same,MBC,[7],6.25 µg/mL
same,MBC,[8],1.56 µg/mL
same,MIC,[9],0.25 µg/mL
same,MIC,[10],< 6.25 µg/mL
same,MIC,[11],0.78 µg/mL
same,MBC,[12],6.25 µg/mL
same,survival at 20 mg/kg,[13],100%
same,MIC,[14],1.56 µg/mL
same,MIC,[15],0.78 µg/mL
same,survival at 60 mg/kg,[16],100%
same,fractional inhibitory concentration index (FICI),[17],0.19
same,ED50,[18],< 2 mg/kg
same,MIC,[19],6.25 µg/mL
same,MIC,[20],0.25 µg/mL
same,MBC,[21],3.25 µg/mL
same,MBC,[22],1.56 µg/mL
same,fractional inhibitory concentration index (FICI),[23],0.31
